From ChEMBL document CHEMBL3526015, “Metabolism of the c-Fos/activator protein-1 inhibitor T-5224 by multiple human UDP-glucuronosyltransferase isoforms” (Drug Metab Dispos, 2011)

T1: UDP-glucuronosyltransferase 1A3 (Homo sapiens, UniProt P35503)
T1 sequence (P35503 whole entry): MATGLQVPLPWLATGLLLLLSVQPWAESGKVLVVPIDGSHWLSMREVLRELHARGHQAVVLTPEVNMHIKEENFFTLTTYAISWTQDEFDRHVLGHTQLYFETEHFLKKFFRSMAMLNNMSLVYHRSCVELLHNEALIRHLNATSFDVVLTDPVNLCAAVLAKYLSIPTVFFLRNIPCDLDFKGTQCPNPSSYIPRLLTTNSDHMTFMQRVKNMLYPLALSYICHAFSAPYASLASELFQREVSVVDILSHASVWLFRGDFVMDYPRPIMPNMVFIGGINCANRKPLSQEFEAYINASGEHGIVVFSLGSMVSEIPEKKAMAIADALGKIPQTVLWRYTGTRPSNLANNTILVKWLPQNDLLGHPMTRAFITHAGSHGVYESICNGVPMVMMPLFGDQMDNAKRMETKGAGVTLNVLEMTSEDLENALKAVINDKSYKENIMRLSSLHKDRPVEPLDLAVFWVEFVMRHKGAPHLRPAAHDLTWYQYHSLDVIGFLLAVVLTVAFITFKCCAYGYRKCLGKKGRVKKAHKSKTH

T2: UDP-glucuronosyltransferase 1A1 (Homo sapiens, UniProt P22309)
T2 sequence (P22309 whole entry): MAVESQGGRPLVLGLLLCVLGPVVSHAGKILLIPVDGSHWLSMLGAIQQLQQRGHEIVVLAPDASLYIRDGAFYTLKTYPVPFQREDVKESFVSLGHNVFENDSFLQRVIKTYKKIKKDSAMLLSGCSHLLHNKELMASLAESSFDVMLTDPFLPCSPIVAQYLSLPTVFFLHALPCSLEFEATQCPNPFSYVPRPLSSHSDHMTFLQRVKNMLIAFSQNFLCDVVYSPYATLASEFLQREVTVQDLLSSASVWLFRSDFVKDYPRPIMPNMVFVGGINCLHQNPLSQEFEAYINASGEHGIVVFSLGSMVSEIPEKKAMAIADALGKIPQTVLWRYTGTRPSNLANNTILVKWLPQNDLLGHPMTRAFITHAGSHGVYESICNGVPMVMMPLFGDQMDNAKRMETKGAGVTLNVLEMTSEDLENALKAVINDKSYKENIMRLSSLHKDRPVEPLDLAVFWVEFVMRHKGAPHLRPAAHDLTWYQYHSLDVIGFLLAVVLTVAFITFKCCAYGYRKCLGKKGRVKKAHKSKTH


Key:
Liver microsome [1] = assay: Drug level in pooled human liver microsomes treated with T-5224 assessed as compound formation in presence of UDPGA by LC-MS/MS method; format: ADME
[2] = biological target: T1, UDP-glucuronosyltransferase 1A3; assay: Drug level assessed as human UGT1A3-mediated compound formation from 5 to 50 uM T-5224 after 60 mins in presence of UDP-glucuronic acid by HPLC method; format: ADME; conditions: recombinant enzyme, 1 h
In short: (§1)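 Recombinant human UGT microsomes from baculovirus-infected insect cells, 0.1 mg protein/mL, in 50 mM Tris-HCl pH 7.5, 8 mM MgCl2, alamethicin. T-5224 in DMSO (2% v/v final). Preincubated 5 min at 37°C, started with 2 mM UDPGA, run 60 min at 37°C and stopped with acetonitrile. Glucuronides resolved by C18 HPLC with UV at 290 nm. Linearity was checked at 0.05–0.2 mg/mL protein and 10–60 min.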

[3] = biological target: T1, UDP-glucuronosyltransferase 1A3; assay: Drug level assessed as human UGT1A3-mediated compound formation from 5 to 50 uM T-5224 after 10 to 60 mins in presence of UDP-glucuronic acid by HPLC method; format: ADME; conditions: recombinant enzyme; in short: as §1
[4] = biological target: T1, UDP-glucuronosyltransferase 1A3; assay: Drug level assessed as human UGT1A3-mediated compound formation from 5 to 50 uM T-5224 after 60 mins in presence of UDP-glucuronic acid using 0.05 to 0.2 mg/ml by HPLC method; format: ADME; conditions: recombinant enzyme, 1 h; in short: as §1
[5] = biological target: T2, UDP-glucuronosyltransferase 1A1; assay: Drug level assessed as human UGT1A1-mediated compound formation from 5 to 50 uM T-5224 after 60 mins in presence of UDP-glucuronic acid by HPLC method; format: ADME; conditions: recombinant enzyme, 1 h; in short: as §1
[6] = biological target: T2, UDP-glucuronosyltransferase 1A1; assay: Drug level assessed as human UGT1A1-mediated compound formation from 5 to 50 uM T-5224 after 10 to 60 mins in presence of UDP-glucuronic acid by HPLC method; format: ADME; conditions: recombinant enzyme; in short: as §1
Liver microsome [7] = assay: Drug level in pooled human liver microsomes treated with 10 uM T-5224 assessed as compound formation after 10 mins by HPLC method; format: ADME
In short: (§2)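 Pooled human liver microsomes at 0.5 mg protein/mL, or pooled intestinal microsomes at 0.25 mg/mL, in 50 mM Tris-HCl pH 7.5, 8 mM MgCl2, alamethicin, with 2 mM UDPGA. T-5224 at 10 μM, 10 min at 37°C after 5 min preincubation; stopped with acetonitrile. HPLC with UV at 290 nm. Linearity was tested over 0.1–1.0 mg/mL protein and 5–30 min.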

[8] = Drug level in pooled human intestinal microsomes treated with 10 uM T-5224 assessed as compound formation after 5 to 30 mins by HPLC method; format: ADME, Intestine, Microsome; in short: as §2
Liver microsome [9] = assay: Drug level in pooled human liver microsomes treated with 10 uM T-5224 assessed as compound formation after 5 to 30 mins by HPLC method; format: ADME; in short: as §2
[10] = Drug level in pooled human intestinal microsomes treated with 10 uM T-5224 assessed as compound formation after 10 mins using 0.1 to 1.0 mg/ml microsomal protein content by HPLC method; format: ADME, Intestine, Microsome; in short: as §2
[11] = biological target: T2, UDP-glucuronosyltransferase 1A1; assay: Drug level assessed as human UGT1A1-mediated compound formation from 5 to 50 uM T-5224 after 60 mins in presence of UDP-glucuronic acid using 0.05 to 0.2 mg/ml by HPLC method; format: ADME; conditions: recombinant enzyme, 1 h; in short: as §1
[12] = Drug level in pooled human intestinal microsomes treated with 10 uM T-5224 assessed as compound formation after 10 mins by HPLC method; format: ADME, Intestine, Microsome; in short: as §2
Liver microsome [13] = assay: Drug level in pooled human liver microsomes treated with 10 uM T-5224 assessed as compound formation after 10 mins using 0.1 to 1.0 mg/ml microsomal protein content by HPLC method; format: ADME; in short: as §2
[14] = substrate: O=C(O)CCc1cc(C(=O)c2ccc(OC3CCCC3)cc2O)ccc1OCc1ccc2c(O)noc2c1; assay: Drug metabolism assessed as human UGT1A8-mediated T-5224 hydroxyl O-glucuronide formation after 10 to 60 mins in presence of UDP-glucuronic acid by HPLC method; format: ADME
In short: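 Kinetics used recombinant UGT1A1, 1A3 or 1A8 (0.1 mg protein/mL) with T-5224 at 1–50 μM, 2 mM UDPGA and 60 min at 37°C, in triplicate. G2/G3 were measured by HPLC at 290 nm and fitted to a substrate-inhibition model (Vmax, Km, Ksi). UGT content was quantified by immunoblot, and kcat = Vmax/E0 was derived from it.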

Drug metabolism (Liver microsome [1]) | Drug metabolism [2] | Drug metabolism [3] | Drug metabolism [4] | Drug metabolism [5] | Drug metabolism [6] | Drug metabolism (Liver microsome [7]) | Drug metabolism [8] | Drug metabolism (Liver microsome [9]) | Drug metabolism [10] | Drug metabolism [11] | Drug metabolism [12] | Drug metabolism (Liver microsome [13]) | Molecule | Km [14] | Vmax [14] | kcat [14] | kcat/Km [14]
metabolite_detected | metabolite_detected | Dose-dependent effect | Dose-dependent effect | metabolite_detected | Dose-dependent effect | metabolite_detected | Dose-dependent effect | Dose-dependent effect | Dose-dependent effect | Dose-dependent effect | metabolite_detected | Dose-dependent effect | O=C(CCc1cc(C(=O)c2ccc(OC3CCCC3)cc2O)ccc1OCc1ccc2c(O)noc2c1)O[C@@H]1O[C@H](C(=O)O)[C@@H](O)[C@H](O)[C@H]1O |  |  |  | 
 |  |  |  |  |  |  |  |  |  |  |  |  | UDP-glucuronosyltransferase 1A8 (Homo sapiens) (protein) MARTGWTSPIPLCVSLLLTCGFAEAGKLLVVPMDGSHWFTMQSVVEKLILRGHEVVVVMPEVSWQLGKSLNCTVKTYSTSYTLEDLDREFMDFADAQWKAQVRSLFSLFLSSSNGFFNLFFSHCRSLFNDRKLVEYLKESSFDAVFLDPFDACGLIVAKYFSLPSVVFARGIACHYLEEGAQCPAPLSYVPRILLGFSDAMTFKERVRNHIMHLEEHLFCQYFSKNALEIASEILQTPVTAYDLYSHTSIWLLRTDFVLDYPKPVMPNMIFIGGINCHQGKPLPMEFEAYINASGEHGIVVFSLGSMVSEIPEKKAMAIADALGKIPQTVLWRYTGTRPSNLANNTILVKWLPQNDLLGHPMTRAFITHAGSHGVYESICNGVPMVMMPLFGDQMDNAKRMETKGAGVTLNVLEMTSEDLENALKAVINDKSYKENIMRLSSLHKDRPVEPLDLAVFWVEFVMRHKGAPHLRPAAHDLTWYQYHSLDVIGFLLAVVLTVAFITFKCCAYGYRKCLGKKGRVKKAHKSKTH | 6.05 µM | 0.000206 µmol/min | 0.00184 s⁻¹ | 303 M⁻¹ s⁻¹
